Laboratory results: ChEMBL document CHEMBL1132258, “gamma-Aminobutyrate-A receptor modulation by 3-aryl-1-(arylsulfonyl)- 1,4,5,6-tetrahydropyridazines” (J Med Chem, 1999)

Assays:
[1] = target: GABA-A receptor; anion channel; experiment: In vitro binding affinity to the Gamma-aminobutyric acid A receptor complex in absence of GABA in rat cerebellum tissue; type: tissue-based
[2] = target: GABA-A receptor; anion channel; experiment: In vitro binding affinity to the Gamma-aminobutyric acid A receptor complex in presence of GABA in rat cerebellum tissue; type: tissue-based
Mus musculus [3] = experiment: In vivo Horizontal screen test for motor impairment by the compound at the mentioned dose of 100, i.p. ( mg/kg); out of 6 tested animals; type: functional
In short: (§1)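 Mice were dosed ip with compound or vehicle (10 mL/kg). After 1 h, just before sc pentylenetetrazole, they were placed on an inverted horizontal screen. Passing meant climbing to the top side within 1 min. Results are reported as number passed over number tested.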

Mus musculus [4] = experiment: In vivo suppression of pentylenetetrazole-induced convulsions by the compound at the mentioned dose of, 100, i.p. ( mg/kg); out of 6 tested animals; type: functional
In short: (§2)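 Mice were dosed ip with compound or vehicle (10 mL/kg). Pentylenetetrazole 85 mg/kg sc was given 1 h later. Mice were housed individually and watched for 30 min for clonic convulsions, scored present or absent. Results are reported as number convulsed over number tested.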

[5] = target: T1, GABA-A receptor; anion channel (Rattus norvegicus) (UniProt O09028+P15431+P18506+P18508+P19969+P20236+P23574+P23576+P28471+P28473+P30191+P62813+P63079+P63138+Q91ZM7+Q9ES14); experiment: Ratio of IC50 in the presence and absence of GABA.; type: functional
Mus musculus [6] = experiment: In vivo Horizontal screen test for motor impairment by the compound at the mentioned dose of 30, i.p. (mg/kg); out of 6 tested animals; type: functional
In short: (§3)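 Mice were dosed orally or ip (vehicle 10 mL/kg). At 1 h, just before PTZ, each was placed on an inverted horizontal screen and scored pass/fail for climbing to the top side within 1 min. Result given as number passed/number tested.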

Mus musculus [7] = experiment: In vivo suppression of pentylenetetrazole-induced convulsions by the compound at the mentioned dose of, 30, i.p. (mg/kg); out of 6 tested animals; type: functional
In short: (§4)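 Mice received compound or vehicle (10 mL/kg) po or ip. After 1 h they got pentylenetetrazole 85 mg/kg sc. They were housed individually and observed 30 min for clonic convulsions (present/absent). Result given as number convulsed/number tested.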

[8] = target: T1, GABA-A receptor; anion channel (Rattus norvegicus); experiment: Relative binding to GABA-A receptor in the presence and absence of GABA; type: functional
Mus musculus [9] = experiment: In vivo Horizontal screen test for motor impairment by the compound at the mentioned dose of 10, i.p. (mg/kg); out of 6 tested animals; type: functional; in short: as §1
Mus musculus [10] = experiment: In vivo suppression of pentylenetetrazole-induced convulsions by the compound at the mentioned dose of, 10, i.p. (mg/kg); out of 6 tested animals; type: functional; in short: as §2
Mus musculus [11] = experiment: In vivo Horizontal screen test for motor impairment by the compound at the mentioned dose of 1, i.p. ( mg/kg); out of 12 tested animals; type: functional; in short: as §3
Mus musculus [12] = experiment: In vivo Horizontal screen test for motor impairment by the compound at the mentioned dose of 10, i.p. (mg/kg); out of 12 tested animals; type: functional; in short: as §3
Mus musculus [13] = experiment: In vivo Horizontal screen test for motor impairment by the compound at the mentioned dose of 30, i.p. (mg/kg); out of 11 tested animals; type: functional; in short: as §3
Mus musculus [14] = experiment: In vivo Horizontal screen test for motor impairment by the compound at the mentioned dose of 30, p.o. (mg/kg); out of 12 tested animals; type: functional; in short: as §3
Mus musculus [15] = experiment: In vivo suppression of pentylenetetrazole-induced convulsions by the compound at the mentioned dose of, 1, i.p. ( mg/kg); out of 12 tested animals; type: functional; in short: as §4
Mus musculus [16] = experiment: In vivo suppression of pentylenetetrazole-induced convulsions by the compound at the mentioned dose of, 10, i.p. (mg/kg); out of 12 tested animals; type: functional; in short: as §4
Mus musculus [17] = experiment: In vivo suppression of pentylenetetrazole-induced convulsions by the compound at the mentioned dose of, 30, i.p. (mg/kg); out of 11 tested animals; type: functional; in short: as §4
Mus musculus [18] = experiment: In vivo suppression of pentylenetetrazole-induced convulsions by the compound at the mentioned dose of, 30, p.o. (mg/kg); out of 12 tested animals; type: functional; in short: as §4
Mus musculus [19] = experiment: In vivo Horizontal screen test for motor impairment by the compound at the mentioned dose of 1, i.p. ( mg/kg); out of 6 tested animals; type: functional; in short: as §1
Mus musculus [20] = experiment: In vivo suppression of pentylenetetrazole-induced convulsions by the compound at the mentioned dose of, 1, i.p. ( mg/kg); out of 6 tested animals; type: functional; in short: as §2

Compound	IC50 [1] [µM]	IC50 [2] [µM]	GS [5]	also measured
CC(C)OP(=O)(c1ccccc1)N1CCCC(c2ccc(Cl)c(Cl)c2)=N1 (configuration not stated)	10	1.4	7.1	Horizontal screen (Mus musculus [3]): 0 number passed; Induced convulsion (Mus musculus [4]): 4 number convulsed
CCCCc1ccc(C2=NN(P(=O)(OC)c3ccccc3)CCC2)cc1 (configuration not stated)	2	0.5	4	
CCc1ccc(C2=NN(S(=O)(=O)c3ccc(I)cc3)CCC2)cc1	10	0.9	11.1	
COP(=O)(c1ccccc1)N1CCCC(c2ccccc2)=N1 (configuration not stated)		> 11		
CCCCc1ccc(C2=NN(S(=O)(=O)c3ccc(I)cc3)CCC2)cc1	10	0.77		Horizontal screen (Mus musculus [6]): 3 number passed; Induced convulsion (Mus musculus [7]): 6 number convulsed; GABA shift [8]: 13.7
CCCCc1ccc(C2=NN(P(=O)(OCC)c3ccccc3)CCC2)cc1 (configuration not stated)	1.12	0.73	1.5	Horizontal screen (Mus musculus [9]): 5 number passed; Induced convulsion (Mus musculus [10]): 5 number convulsed
CCCCc1ccc(S(=O)(=O)N2CCCC(c3ccc(CC)cc3)=N2)cc1	3.77	1.8	2.1	
CCCCc1ccc(C2=NN(S(=O)(=O)c3ccccc3)CCC2)cc1	> 11	1.1	10	Horizontal screen (Mus musculus [3]): 4 number passed; Induced convulsion (Mus musculus [4]): 5 number convulsed
CCCCc1ccc(C2=NN(S(=O)(=O)c3ccc(C)cc3)CCC2)cc1	> 11	2.2	5	
CCCCc1ccc(S(=O)(=O)N2CCCC(c3ccc(C(C)C)cc3)=N2)cc1		10		
CC(=O)[C@H]1CC[C@H]2[C@@H]3CC[C@H]4C[C@H](O)CC[C@]4(C)[C@H]3CC[C@]12C [BREXANOLONE]	2.61	0.08	32.6	
CCCCCCc1ccc(C2=NN(S(=O)(=O)c3ccc(I)cc3)CCC2)cc1	> 11	> 11		
CCCCc1ccc(C2=NN(S(=O)(=O)c3ccc(CCCC)cc3)CCC2)cc1	> 11	0.21	52.4	Horizontal screen (Mus musculus [11]): 11 number passed; Horizontal screen (Mus musculus [12]): 12 number passed; Horizontal screen (Mus musculus [13]): 10 number passed; Horizontal screen (Mus musculus [14]): 12 number passed; Induced convulsion (Mus musculus [15]): 9 number convulsed; Induced convulsion (Mus musculus [16]): 8 number convulsed; Induced convulsion (Mus musculus [17]): 10 number convulsed; Induced convulsion (Mus musculus [18]): 12 number convulsed
C[C@]12CC[C@@H](O)C[C@@H]1CC[C@@H]1[C@@H]2CC[C@]2(C)[C@@H](C(=O)CO)CC[C@@H]12	3.05	0.09	33.9	
CC(C)c1ccc(C2=NN(S(=O)(=O)c3ccc(I)cc3)CCC2)cc1	> 11	6.31	1.7	
CCOP(=O)(c1ccccc1)N1CCCC(c2ccc(Cl)c(C(F)(F)F)c2)=N1 (configuration not stated)	5.4	1.1	4.9	
COP(=O)(c1ccccc1)N1CCCC(c2ccc(Br)cc2)=N1 (configuration not stated)	> 11	> 11		
CCCCc1ccc(S(=O)(=O)N2CCCC(c3ccc(CC(C)C)cc3)=N2)cc1	> 11	> 11		
CCCCc1ccc(C2=NN(S(=O)(=O)c3ccc(Cl)cc3)CCC2)cc1	> 11	> 11		
O=P(OC1CCCC1)(c1ccccc1)N1CCCC(c2ccc(Cl)c(Cl)c2)=N1 (configuration not stated)			32.6	
COP(=O)(c1ccccc1)N1CCCC(c2ccc(Cl)c(C(F)(F)F)c2)=N1 (configuration not stated)	8.3	6.6	1.3	
CCOP(=O)(c1ccccc1)N1CCCC(c2ccc(F)cc2)=N1 (configuration not stated)	> 11	10	1.1	
CC(C)Cc1ccc(C2=NN(S(=O)(=O)c3ccc(I)cc3)CCC2)cc1	> 11	> 11		
COP(=O)(c1ccccc1)N1CCCC(c2ccc(F)cc2)=N1 (configuration not stated)	> 11	10	1.1	
CCOP(=O)(c1ccccc1)N1CCCC(c2ccc(Cl)c(Cl)c2)=N1 (configuration not stated)	1.39	1.05	1.3	Horizontal screen (Mus musculus [19]): 5 number passed; Horizontal screen (Mus musculus [9]): 5 number passed; Induced convulsion (Mus musculus [20]): 6 number convulsed; Induced convulsion (Mus musculus [10]): 6 number convulsed
COc1ccc(C2=NN(P(=O)(OC)c3ccccc3)CCC2)cc1 (configuration not stated)	> 11	6.4	1.7	
